Statin myotox sup = suppressors of statin myotoxicity in C2C12 myotubes, primary screen, cell-based, single point, plate reader. C2C12 myotubes + simvastatin, ATP luminescence, 48 h; scaled: DMSO 0, geranylgeraniol control 100. rescue of ATP level, % at 7.49 µM. 330,000 compounds, 0.78% hits. AID 602340, 2012;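 active = mean ATP rescue above about 67%, or every replicate alone reaching that limit, limit read from the data, passing the limit was not always enough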;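 also: myotubes were challenged with 10 µM simvastatin during compound exposure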
DENV2 CPE rescue = inhibitors of DENV2 cytopathic effect, primary screen, cell-based, plate reader, single concentration; DENV2-infected cells, cytopathic effect rescue; CPE inhibition, % at 9.99 µM; 350,000 compounds, 1.7% hits; in the data active = CPE inhibition above about 20%, passing the limit was not always enough; tested in BHK-21 cells;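 also: 0% = median of neutral control wells and 100% = median of positive control wells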
PglD DTNB = C. jejuni PglD acetyltransferase inhibitors, primary screen, biochemical, DTNB colorimetric, single point | inhibition, % at 12.5 µM | UDP-N-acetylbacillosamine N-acetyltransferase PglD (Campylobacter jejuni) | purified PglD enzyme, DTNB colorimetric CoA detection | AID 602405, 2012 | 360,000 compounds, 0.098% hits; in the data active = inhibition above about 16%, passing the limit was not always enough
E-sel inducer = E-selectin induction in HUVECs, primary screen, imaging, HUVEC, immunofluorescence imaging, single point; AID 686992, 2013; activation, % at 7.58 µM; P16581; 260,000 compounds, 0.37% hits; normalized: neutral wells 0, TNF-alpha wells 100;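 active = mean E-selectin-positive cell signal at least 10% of the positive control, reached in at least 60% of replicates, without over 20% cell loss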
Target sequence (P16581 whole entry, looked up): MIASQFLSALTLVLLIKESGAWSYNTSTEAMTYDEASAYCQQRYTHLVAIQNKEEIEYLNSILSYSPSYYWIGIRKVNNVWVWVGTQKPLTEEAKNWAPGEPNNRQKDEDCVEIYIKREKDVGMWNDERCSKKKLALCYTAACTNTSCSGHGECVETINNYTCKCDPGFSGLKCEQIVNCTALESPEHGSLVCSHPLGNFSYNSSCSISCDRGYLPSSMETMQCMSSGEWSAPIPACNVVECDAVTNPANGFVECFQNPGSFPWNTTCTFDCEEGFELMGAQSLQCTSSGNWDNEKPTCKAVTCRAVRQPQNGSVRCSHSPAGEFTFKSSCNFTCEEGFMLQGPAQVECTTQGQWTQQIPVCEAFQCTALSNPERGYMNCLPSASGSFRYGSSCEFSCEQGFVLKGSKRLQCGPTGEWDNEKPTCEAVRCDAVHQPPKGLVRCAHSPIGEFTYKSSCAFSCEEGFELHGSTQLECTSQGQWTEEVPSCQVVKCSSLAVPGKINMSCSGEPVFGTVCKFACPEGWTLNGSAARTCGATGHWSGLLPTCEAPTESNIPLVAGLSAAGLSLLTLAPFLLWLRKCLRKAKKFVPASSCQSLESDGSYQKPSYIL
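System: HUVEC, human umbilical vein endothelial cells; quantity: 3,000 cells/well; buffer or medium: EGM-2 medium, gelatin-coated wells; dosing: single-point compound dose; detection: immunofluorescence imaging; evaluation: % PE-positive cells; benchmarks: TNF-alpha, DMSO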
FGF22 binding = binders of human FGF22 protein, primary screen, FGF22 synaptogenesis inhibitor project, biophysical, thermal shift, single point; 340,000 compounds, 1.5% hits; AID 651658, 2012; recombinant FGF22 thermal shift, SYPRO orange fluorescence; percent of sucrose octasulfate shift, DMSO zero; activity (Tm shift, normalised), % at 9.99 µM; Fibroblast growth factor 22 (Homo sapiens), Q9HCT0;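 active = mean Tm shift, scaled 0 neutral to 100 positive control, at about 1.3% or above, every replicate too, limit read from the data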
XiGFP reactiv = activators of inactive X chromosome reactivation, primary screen, imaging, XiGFP fibroblasts, GFP high-content imaging, set 2; activation, % at 7.58 µM; AID 743238, 2013; XiGFP mouse fibroblasts, % GFP-positive cells imaging, 3 d; cells co-treated with 5-aza-dC sensitizer; scaled so ellipticine positive control = 100%; 360,000 compounds, 0.055% hits;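 active = mean normalized replicate activation at least 10% and every replicate at or above 10%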;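 also: 0% = median of on-plate neutral control wells and 100% = ellipticine 6 µM median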
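Assay system: SV40-immortalized XiGFP fibroblast cells, line 68-5-11; buffer or medium: DMEM plus 5-aza-dC sensitizer; compound: one concentration, pinned; timing: compounds 3 days, fix/stain 15 min at room temperature; benchmarks: positive control ellipticine, 6 µM final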
Numbers without * were called inactive. The list is not random: actives were taken first. Their share in the collection is about 3.3%.

`COCC(=O)Nc1ccc2c(c1)OC[C@@H](C)NC[C@H](C)[C@@H](OC)CN(C)C2=O` gave Statin myotox sup 2, DENV2 CPE rescue 9, PglD DTNB -1, E-sel inducer 0, FGF22 binding 0 and XiGFP reactiv 0.
Screening CNc1nc(Oc2cccc(NC(C)=O)c2)c2sccc2n1 returned Statin myotox sup -3, DENV2 CPE rescue 53*, PglD DTNB 13, E-sel inducer 0, FGF22 binding 0 and XiGFP reactiv 0.
Screening COc1ccc(S(=O)(=O)N(C)C[C@H]2Oc3ccc(NS(=O)(=O)c4c(C)noc4C)cc3C(=O)N([C@H](C)CO)C[C@@H]2C)cc1 returned Statin myotox sup 0, DENV2 CPE rescue -14, PglD DTNB 5, E-sel inducer 1, FGF22 binding 0 and XiGFP reactiv -1.
For Cc1ccc(C(=O)N(CN2CCCC2=O)c2ccccc2)cc1C the results were PglD DTNB 1.
Screening Cc1noc(C)c1NC(=O)N(C)C[C@H]1Oc2ccc(NS(=O)(=O)c3ccc(Cl)cc3)cc2CC(=O)N([C@@H](C)CO)C[C@@H]1C returned Statin myotox sup -24, DENV2 CPE rescue -2, PglD DTNB 1, E-sel inducer 9, FGF22 binding 0 and XiGFP reactiv -1.
`CCOC(=O)c1c(NC(=O)COc2ccccc2F)sc2c1CC(C)(C)NC2(C)C` gave Statin myotox sup -21, DENV2 CPE rescue inconclusive, PglD DTNB 4, E-sel inducer -2, FGF22 binding 18* and XiGFP reactiv 0.
Cc1ccc(CNC(=O)[C@H](C)N2C(=O)N3CCc4c([nH]c5ccccc45)[C@@]3(C)C2=O)cc1 was read as Statin myotox sup 14, DENV2 CPE rescue 35*, PglD DTNB 0 and FGF22 binding 0.
Screening C[C@H](NC(=O)C1CCN(S(=O)(=O)c2ccccc2)CC1)C(=O)NCc1ccc(F)cc1 returned Statin myotox sup 3, DENV2 CPE rescue -5, PglD DTNB 4, FGF22 binding 0 and XiGFP reactiv 0.
Screening O=Cc1c(Cl)nc2ccccn12 returned DENV2 CPE rescue -1, FGF22 binding 0 and XiGFP reactiv 0.
Nc1c(C(=O)NCc2cccs2)nnn1CC(=O)Nc1cccc(Cl)c1 was read as DENV2 CPE rescue -2, FGF22 binding 43* and XiGFP reactiv 0.
`Cc1ccc(NS(=O)(=O)c2ccc(-c3ccc(=O)[nH]n3)o2)cc1Cl` gave Statin myotox sup 137*, DENV2 CPE rescue -5, PglD DTNB 1, FGF22 binding 0 and XiGFP reactiv 0.
CC(=O)Nc1cc(C(=O)N2CCc3ccccc3C2)ccc1Sc1ccc(C)cc1 was read as E-sel inducer 0 and XiGFP reactiv 0.
O=C(Nc1ccccc1)N1CCCCN2[C@H](C1)[C@@H](c1ccc(-c3ccccc3F)cc1)[C@@H]2CO was read as DENV2 CPE rescue 33*, PglD DTNB -2, E-sel inducer 0, FGF22 binding -1 and XiGFP reactiv 0.
For CN(C[C@H](Cc1ccccc1)N(C[C@@H](CC1CCCCC1)N(CCc1ccccc1)N=O)N=O)N=O the results were Statin myotox sup -10, DENV2 CPE rescue 57*, PglD DTNB 5, E-sel inducer 0, FGF22 binding 0 and XiGFP reactiv 0.
`COc1ccccc1N1CCN(Cc2cnc3ccc(Cl)cn23)CC1` gave Statin myotox sup 2, DENV2 CPE rescue 32*, PglD DTNB -3, E-sel inducer 0, FGF22 binding 0 and XiGFP reactiv 0.
For CCOC(=O)CNC(=S)N(Cc1cccs1)C1CCCCC1 the results were DENV2 CPE rescue 21*, FGF22 binding 0 and XiGFP reactiv 0.
`c1ccc(-c2nnsc2-c2nc3ccccc3[nH]2)cc1` gave Statin myotox sup 2, DENV2 CPE rescue 0, E-sel inducer -1, FGF22 binding 43* and XiGFP reactiv 0.
COc1ccc(-c2nnc(-c3cc4ccccc4oc3=O)o2)cc1 was read as Statin myotox sup 13 and PglD DTNB 2.
Screening COc1ccc(NC(=O)N(C)C[C@@H]2OCCCC[C@@H](C)Oc3ccc(NC(=O)CCCN(C)C)cc3C(=O)N([C@@H](C)CO)C[C@H]2C)cc1 returned DENV2 CPE rescue 67*, PglD DTNB -2, E-sel inducer 0, FGF22 binding 0 and XiGFP reactiv 0.
`Cc1cc(C)n(-c2ccc(C(=O)Nc3ccccn3)cc2)n1` gave Statin myotox sup -5 and PglD DTNB -3.
For CC(=O)Nc1cccc(NC(=O)CSc2nnc(NC(=O)c3ccco3)s2)c1 the results were Statin myotox sup 5, DENV2 CPE rescue inconclusive, PglD DTNB -1, E-sel inducer 0, FGF22 binding 1.5* and XiGFP reactiv 0.
`CCCC#Cc1ccc2c(c1)O[C@@H](CN(C)C(=O)C1CCCCC1)[C@@H](C)CN([C@@H](C)CO)S2(=O)=O` gave Statin myotox sup 34, E-sel inducer 0 and XiGFP reactiv 0.
Cc1ccc(CSCC(=O)Nc2ccccc2F)cc1 was read as Statin myotox sup 5, DENV2 CPE rescue inconclusive, PglD DTNB -6, E-sel inducer 0, FGF22 binding 43* and XiGFP reactiv 0.
COc1ccc(S(=O)(=O)Nc2ccc3c(c2)C(=O)N([C@H](C)CO)C[C@@H](C)[C@@H](CN(C)S(=O)(=O)c2cccs2)OCCCC[C@H](C)O3)cc1 was read as Statin myotox sup 52, DENV2 CPE rescue -5, PglD DTNB 1, FGF22 binding 0 and XiGFP reactiv 0.
`C[C@H]1CCCCO[C@H](CN(C)C(=O)C2CCCCC2)[C@@H](C)CN([C@@H](C)CO)C(=O)c2cc(NC(=O)Cc3ccccc3)ccc2O1` gave Statin myotox sup 80*, DENV2 CPE rescue 19, PglD DTNB -1, E-sel inducer 0, FGF22 binding 0 and XiGFP reactiv 0.

Compound activity (PubChem BioAssay)
